Our source for the Activity, IC50 and CI values is ChEMBL document CHEMBL5712078, “BRD9 Inhibition, Alone or in Combination with Cytostatic Compounds as a Therapeutic Approach in Rhabdoid Tumors” (Int J Mol Sci, 2017).

Experiment [1] relates to BT-12. Kind of experiment: Induction of apoptosis in human BT-12 cells assessed as necrotic cells at 10 uM incubated for 72 hrs by flow cytometry analysis (reference value: 9.1+/-2.8 %). It counts as functional. A digest of the protocol:
(§1)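 Annexin V/PI flow assay. G401 at 10,000 cells/mL and BT12 or Chla266 at 30,000 cells/mL were seeded in 12-well plates. Next day medium was replaced with medium holding I-BRD9 or BI-9564 at 0, 5, 10 or 20 µM final for 72 h. Cells were washed in PBS, stained with FITC-Annexin V and propidium iodide for 15 min in the dark at room temperature, then read by flow cytometry. Percentage of dead cells, n ≥3, mean ± SD, one-way ANOVA versus control.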
A general note: A flow cytometer gives signals particle by particle.

For experiment [2], the system named is G-401. Kind of experiment: Anti-proliferative activity against human G-401 cells assessed as inhibition cell growth incubated for 72 hrs in presence of vincristine by MTT-based Chou-Talalay method. It counts as functional. Conditions: G-401, 72 h. The essentials: (§2)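 Combination MTT assay. I-BRD9 and carboplatin, doxorubicin or vincristine were given together at a fixed 10:1 ratio, with cytostatics 0.0001–10 µM final, added 24 h after seeding. MTT read-out at 570/630 nm after 3 h formazan solubilisation. Combination index from the Chou–Talalay median-effect method: CI <1 synergism, CI >1 antagonism. n ≥3.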

Experiment [3] relates to BT-12. Kind of experiment: Induction of cell cycle arrest in human BT-12 cells assessed as accumulation of cells at G1 phase incubated for 72 hrs by flow cytometry analysis. The experiment is classed as functional, cell-based. The note with it: dose 5-20 µM. The essentials: (§3)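 Cell cycle. Seeding and 72 h treatment as for the apoptosis assay, with I-BRD9 or BI-9564 at 0, 5, 10 or 20 µM final. A 100 µL cell suspension was stained with DAPI and read by flow cytometry. Percentage of cells in G1, n ≥3, mean ± SD, one-way ANOVA versus control.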

Experiment [4] deals with CHLA-266. Briefly: Anti-proliferative activity against human CHLA-266 cells assessed as cell viability incubated for 144 hrs by MTT assay. The experiment is classed as functional, cell-based. Conditions: CHLA-266, 144 h. A digest of the protocol: (§4)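 MTT proliferation assay. Cells were seeded at 3000 (BT16, KD, G401) or 5000 (BT12, Chla266) cells per well and drug was added after 24 h, final 0.001–100 µM. Read at 72 or 144 h; 144 h wells got fresh medium and drug on day 3. MTT for 3 h, formazan dissolved in isopropanol/0.04 N HCl, absorbance at 570/630 nm. Technical triplicates, ≥3 independent runs, IC50 derived.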
In general terms: Tetrazolium assays rely on reduction of a dye to a coloured formazan, in cell work by metabolically active cells.

For experiment [5], the system named is BT-12. Kind of experiment: Synergistic cytotoxicity against human BT-12 cells assessed as combination index incubated for 72 hrs in presence of carboplatin by MTT-based Chou-Talalay method. It counts as functional. A digest of the protocol:
(§5)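 MTT combination assay. BT12 in IMDM/20% FBS at 5000 cells/well; G401 in DMEM/10% FBS. Drugs added 24 h after seeding, with I-BRD9 and cytostatic at a fixed 10:1 ratio (final ranges 0.001–100 µM and 0.0001–10 µM). After 72 h: MTT for 3 h, dissolved in isopropanol/0.04 N HCl, read at 570/630 nm. Technical triplicates, ≥3 independent runs; combination index by Chou–Talalay median-effect analysis.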

Experiment [6] concerns G-401. Kind of experiment: Synergistic cytotoxicity against human G-401 cells assessed as combination index incubated for 72 hrs in presence of carboplatin by MTT-based Chou-Talalay method. It counts as functional. A digest of the protocol:
as §5

In experiment [7] the test system is BT-12. Kind of experiment: Induction of cell cycle arrest in human BT-12 cells assessed as accumulation of cells at G1 phase at 5 uM incubated for 72 hrs by flow cytometry analysis (Rvb =69+/-1.9%). The experiment is classed as functional. The essentials:
as §3

Experiment [8] has as its system CHLA-266. Kind of experiment: Induction of cell cycle arrest in human CHLA-266 cells assessed as accumulation of cells at G1 phase at 10 uM incubated for 72 hrs by flow cytometry analysis (reference value: 74.2+/-3.6%). It counts as functional. The essentials:
as §3

In experiment [9] the test system is G-401. Briefly: Induction of apoptosis in human G-401 cells assessed as necrotic cells at 20 uM incubated for 72 hrs by flow cytometry analysis (Rvb= 5.7+/-1.9 %). It counts as functional. A digest of the protocol:
as §1

Experiment [10] deals with CHLA-266. Kind of experiment: Induction of apoptosis in human CHLA-266 cells assessed as necrotic cells at 10 uM incubated for 72 hrs by flow cytometry analysis (Rvb= 5.0+/-0.3 %).
Experiment [11] deals with BT-12. Kind of experiment: Anti-proliferative activity against human BT-12 cells assessed as inhibition cell growth incubated for 72 hrs in presence of carboplatin by MTT-based Chou-Talalay method. The experiment is classed as functional. Conditions: BT-12, 72 h. The essentials:
as §2

The test system of experiment [12] is BT-12. Briefly: Synergistic cytotoxicity against human BT-12 cells assessed as combination index incubated for 72 hrs in presence of vincristine by MTT-based Chou-Talalay method. The experiment is classed as functional. The essentials: as §5
In experiment [13] the test system is G-401. Kind of experiment: Anti-proliferative activity against human G-401 cells assessed as inhibition cell growth incubated for 72 hrs in presence of carboplatin by MTT-based Chou-Talalay method. The experiment is classed as functional. Conditions: G-401, 72 h. A digest of the protocol:
as §2

The subject of experiment [14] is BT-12. Briefly: Induction of apoptosis in human BT-12 cells assessed as necrotic cells at 5 uM incubated for 72 hrs by flow cytometry analysis (reference value: 9.1+/-2.8 %). The experiment is classed as functional. The essentials:
as §1

Experiment [15] concerns BT-12. Kind of experiment: Induction of apoptosis in human BT-12 cells assessed as necrotic cells at 20 uM incubated for 72 hrs by flow cytometry analysis (Rvb= 9.1+/-2.8 %). It counts as functional. The essentials:
as §1

In experiment [16] the test system is G-401. Briefly: Induction of apoptosis in human G-401 cells assessed as necrotic cells at 10 uM incubated for 72 hrs by flow cytometry analysis (Rvb= 5.7+/-1.9 %). It counts as functional. A digest of the protocol: as §1
Experiment [17] relates to G-401. Briefly: Anti-proliferative activity against human G-401 cells assessed as inhibition cell growth incubated for 72 hrs in presence of doxorubicin by MTT-based Chou-Talalay method. It counts as functional. The note with it: G-401, 72 h. A digest of the protocol:
as §2

Experiment [18] has as its system CHLA-266. Kind of experiment: Anti-proliferative activity against human CHLA-266 cells assessed as cell viability incubated for 72 hrs by MTT assay. The experiment is classed as functional, cell-based. The note with it: CHLA-266, 72 h. The essentials: as §4
In experiment [19] the test system is BT-12. Briefly: Induction of cell cycle arrest in human BT-12 cells assessed as accumulation of cells at G1 phase at 20 uM incubated for 72 hrs by flow cytometry analysis (reference value: 69+/-1.9%). It counts as functional. The essentials: as §3
Experiment [20] has as its system BT-12. Briefly: Anti-proliferative activity against human BT-12 cells assessed as inhibition cell growth incubated for 72 hrs in presence of vincristine by MTT-based Chou-Talalay method. It counts as functional. Conditions: BT-12, 72 h. A digest of the protocol: as §2
Experiment [21] has as its system G-401. Briefly: Induction of cell cycle arrest in human G-401 cells assessed as accumulation of cells at G1 phase at 10 uM incubated for 72 hrs by flow cytometry analysis (Rvb =46.7+/-1.9 %). It counts as functional. The essentials:
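72 h DAPI flow-cytometry cell-cycle assay. Chla266 in IMDM/20% FBS seeded at 30,000 cells/mL; G401 in DMEM/10% FBS at 10,000 cells/mL; 1 mL/well, 37 °C, 5% CO2. Next day the medium was replaced with inhibitor at final 0, 5, 10 or 20 µM. Cells were harvested, PBS-washed, and the G1 percentage was read. n ≥ 3, mean ± SD, one-way ANOVA vs control.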

For orientation: IC50 means the concentration at which inhibition is half-maximal. As to `CCn1cc(-c2cccc(C(F)(F)F)c2)c2sc(C(=N)NC3CCS(=O)(=O)CC3)cc2c1=O`, the Activity in the experiment with BT-12 [1] was 17.6%; in the experiment with BT-12 [3] it was “Dose-Dependent Effect”; in the experiment on BT-12 [7], 75%; in the experiment on CHLA-266 [8], 82.7%; in the experiment with G-401 [9], 70.8%; with CHLA-266 [10], 11.7%. Moreover, the Activity in the experiment on BT-12 [14] is reported as 19.9%; in the experiment on BT-12 [15] it was 34.6%; in the experiment with G-401 [16] it was 18.8%; in the experiment on BT-12 [19] it was 85.6%; in the experiment on G-401 [21], 67.1%. The IC50 in the experiment with G-401 [2] was 0.008 µM; with CHLA-266 [4] it was 24.7 µM; in the experiment on BT-12 [11], 40.9 µM; in the experiment on G-401 [13] it was 9.1 µM; in the experiment with G-401 [17] it was 0.096 µM; in the experiment with CHLA-266 [18], 13.3 µM. In addition, in the experiment on BT-12 [20], the IC50 came to 16.7 µM. The results for the CI in the experiment with BT-12 [5], in the experiment with G-401 [6] and in the experiment on BT-12 [12] were 1.01, 0.37 and 96.1, respectively.
